# This is a sample that favours compounds with a hit; in the whole collection about 2.3% have one here.
# Rpn11 block: Rpn11 (PSMD14) deubiquitinase inhibitors, primary screen, biochemical, fluorescence polarization, uHTS. 26S proteasome non-ATPase regulatory subunit 14 (Homo sapiens), O00487. inhibition, % at 20 µM. 360,000 compounds, 0.59% hits. human 26S proteasome, Ub4-pepOG fluorescence polarization; 20S core pre-blocked with epoxomicin;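 active = inhibition at 20 µM, scaled to each plate's controls, above about 33%, limit read from the data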
# Target sequence (O00487 whole entry, looked up): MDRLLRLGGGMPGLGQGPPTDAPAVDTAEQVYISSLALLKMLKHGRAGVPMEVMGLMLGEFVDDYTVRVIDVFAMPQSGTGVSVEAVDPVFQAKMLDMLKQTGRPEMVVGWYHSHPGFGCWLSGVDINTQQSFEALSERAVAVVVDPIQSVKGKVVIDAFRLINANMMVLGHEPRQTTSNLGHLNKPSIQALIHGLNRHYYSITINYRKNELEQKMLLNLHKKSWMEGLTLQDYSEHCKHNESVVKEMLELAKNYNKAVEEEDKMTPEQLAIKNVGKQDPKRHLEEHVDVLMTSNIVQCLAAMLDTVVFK
# LMPTP block: LMPTP phosphatase inhibitors, primary screen, biochemical, fluorescence intensity, uHTS. inhibition, % at 20 µM. AID 651560, 2012. Low molecular weight phosphotyrosine protein phosphatase (Homo sapiens), P24666. recombinant LMPTP-A, OMFP fluorogenic substrate. 360,000 compounds, 0.22% hits;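 active = compounds that cut the enzyme signal by at least half of the control window in the single-dose screen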;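 note: plate controls were DMSO wells with enzyme plus substrate for no effect and substrate without enzyme for full effect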
# Target sequence (P24666 whole entry, looked up): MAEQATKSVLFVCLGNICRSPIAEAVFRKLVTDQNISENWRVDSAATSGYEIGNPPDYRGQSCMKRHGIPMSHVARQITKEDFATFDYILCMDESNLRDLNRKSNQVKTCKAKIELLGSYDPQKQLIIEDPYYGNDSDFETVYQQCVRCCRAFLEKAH
#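 material = LMPTP-A | quantity = 0.625 nM enzyme | reagent = OMFP substrate, 400 µM final | buffer or medium = Bis-Tris pH 6.0, DTT, detergent | detection = endpoint fluorescence intensity from OMFP dephosphorylation | dosing = single 20 µM dose | read-out basis = % inhibition relative to no-enzyme and uninhibited control wells | control set = no-enzyme and uninhibited controls | timing = 50 min at room temperature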
# Scp1 inh: Scp-1 phosphatase inhibitors, primary screen, biochemical, colorimetric, uHTS | Recombinant Scp1, phosphopeptide, malachite green phosphate absorbance | inhibition, % at 20 µM | Carboxy-terminal domain RNA polymerase II polypeptide A small phosphatase 1 (Homo … | 340,000 compounds, 0.88% hits | AID 493091, 2011;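 active = inhibition above about 50% at 20 µM, limit read from the data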;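 note: plate controls were DMSO wells with enzyme for no effect and wells lacking enzyme for full effect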
# Target sequence (Q9GZU7 76-261 limits assumed): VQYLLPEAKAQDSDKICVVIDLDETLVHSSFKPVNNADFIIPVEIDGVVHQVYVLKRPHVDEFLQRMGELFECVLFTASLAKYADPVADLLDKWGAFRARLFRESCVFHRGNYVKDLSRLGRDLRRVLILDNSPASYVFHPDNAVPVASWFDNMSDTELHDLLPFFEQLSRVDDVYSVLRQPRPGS
#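 assay system = SCP-1 phosphatase catalytic domain, residues 76-261 | buffer or medium = 50 mM Tris acetate pH 5.5, 0.005% Tween-20, 10 mM MgCl2 | incubation = enzyme reaction 45 min at room temperature, colour 5 min, stabilisation 30 min | signal = Phosphate-binding colour reagent, absorbance read at 630 nm | measure = % inhibition at 20 µM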
# DNMT1 inh: human DNMT1 methyltransferase inhibitors, primary screen, biochemical, molecular beacon, fluorescence, HinP1I cleavage, uHTS | 360,000 compounds, 0.83% hits | inhibition (reported as % activation of signal), % at 10 µM; in the data active = inhibition above about 50%
# STEP inh: STEP phosphatase inhibitors, primary screen, biochemical, fluorescence intensity, uHTS; recombinant STEP, OMFP fluorogenic substrate; inhibition, % at 20 µM; 360,000 compounds, 0.25% hits; AID 588621, 2011;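 active = inhibition at 20 µM, scaled per plate between control wells, above about 37%, limit read from the data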;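 note: 0% = DMSO with enzyme and substrate and 100% = substrate only without enzyme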
#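 Test system: STEP tyrosine phosphatase / Reagent: OMFP at 25 µM / Doses: 20 µM, 1% DMSO / Read-out: percent inhibition scaled to no-enzyme and uninhibited-enzyme controls, plate-pattern corrected / Detection: FITC-channel fluorescence of OMFP product / Medium: Bis-Tris buffer pH 6.0, 2.5 mM DTT, 0.005% Tween 20 / Schedule: 20 min at room temperature, dark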
# SUMO1-SIM PPI: modulators of SUMO1 protein-protein interactions, primary screen, biochemical, uHTS; 360,000 compounds, 0.33% hits; AID 602429, 2012; SUMO1 binding to a labelled peptide, TR-FRET, 1 h; inhibition, % at 20 µM; Small ubiquitin-related modifier 1 (Homo sapiens), P63165; in the data active = inhibition above about 37%
# Scp-1 conf: Scp-1 phosphatase inhibitors, retest, confirmation, biochemical, colorimetric, single concentration | shares compounds with Scp1 inh | AID 540281, 2011 | 2,500 compounds, 61% hits | recombinant SCP-1 catalytic domain, phosphate release, malachite green absorbance | inhibition, % at 20 µM;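 note: plate controls were DMSO with enzyme for no effect and buffer wells lacking enzyme for full effect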
# Scp-1 MG ctr: colorimetric readout interference by compounds, confirmation, artefact control for Scp-1 inhibitor project, biochemical, single concentration | shares compounds with Scp1 inh | Colorimetric interference counterscreen, malachite green absorbance 630 nm | apparent inhibition (interference), % at 20 µM | 2,500 tested, under 10 active;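 note: compounds added after enzyme reaction finished so only phosphate colour detection is probed; plate controls were DMSO wells with completed Scp-1 reaction for no effect and substrate wells lacking enzyme for full effect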
# Scp1 DSF: Scp-1 binding by thermal shift, confirmation, orthogonal assay for Scp-1 inhibitor project, biophysical, differential scanning fluorimetry | shares compounds with Scp1 inh | Recombinant SCP1, Sypro Orange thermal shift Tm | thermal shift relative to vanadate control, % at 40 µM | 1,500 compounds, 25% hits | AID 540329, 2011;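 active = substances whose mean melting-temperature shift, as a percentage of the reference inhibitor's shift, reaches about 5.3%, limit read from the data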;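 note: 0% = Tm of DMSO wells and 100% = Tm with sodium orthovanadate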
# Starred values were filed as active, the others as inactive; nt = no result shown.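 Rule for the calls, unless noted: active = inhibition of at least 30% at 20 µM; inactive = the rest.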
SMILES,Rpn11 block,LMPTP block,Scp1 inh,DNMT1 inh,STEP inh,SUMO1-SIM PPI,Scp-1 conf,Scp-1 MG ctr,Scp1 DSF
CC(=O)C(=Cc1ccc(C(=O)O)cc1)C(C)=O,0,0,15,9,2,-4,nt,nt,nt
COCCN1CCN(C(=O)c2cc(COc3ccc(F)c(F)c3)on2)CC1,2,-1,-1,2,-2,0,nt,nt,nt
CCOC(=O)c1c(NC(=O)C2=C(C)NC(=S)NC2c2ccc(F)cc2)sc(C)c1C (configuration not stated),10,1,-7,-16,-3,-3,nt,nt,nt
Cn1cc(Cl)c(C(=O)Nc2cccc(Cl)c2Cl)n1,6,16,72*,21,-1,3,76*,-14,-1
COc1ccc(-n2nnnc2SCC(=O)NNC(=O)c2ccc([N+](=O)[O-])cc2)cc1,-4,1,5,3,-2,19,nt,nt,nt
C[C@H](CO)N1C[C@H](C)[C@@H](CN(C)C(=O)Nc2ccccc2)Oc2ccc(NC(=O)c3ccncc3)cc2C1=O,-2,0,75*,11,1,-3,18,-15,nt
COC(=O)CNC(=O)c1c(-c2c(Cl)cccc2Cl)noc1C,-1,0,55*,0,-6,2,-10,-12,nt
Cc1ccc(CNC(=O)c2ccccc2N)cc1,-4,-1,-6,2,-2,1,nt,nt,nt
O=C(Nc1ccc(C(=O)N2CCOCC2)cc1)c1cccs1,1,0,-3,-2,-2,2,nt,nt,nt
Cc1ccc(C)c(N2C(=N)S/C(=C\c3ccc(-c4ccccc4C(=O)O)o3)C2=O)c1,37,5,27,35,7,34,nt,nt,nt
C[C@H](CO)N1C[C@H](C)[C@@H](CN(C)C(=O)Nc2ccccc2)Oc2ccc(NC(=O)Nc3ccccc3)cc2C1=O,6,0,71*,-1,-1,5,15,-11,nt
O=[N+]([O-])c1cc(S(=O)(=O)Nc2ccccc2)ccc1Nc1ccccc1,-19,6,61*,24,2,-21,-3,-26,nt
O=C(COC(=O)C12CC3CC(CC(Br)(C3)C1)C2)Nc1ccc2[nH]c(=O)[nH]c2c1,4,2,-3,0,0,32,nt,nt,nt
COc1cc(-c2cc(C(=O)Nc3c(Cl)cc(Cl)cc3Cl)c3ccccc3n2)cc(OC)c1OC,0,2,0,-6,4,12,nt,nt,nt
O=[N+]([O-])c1cccn2cc(-c3ccc(Br)cc3)nc12,12,34,107*,15,56*,-21,86*,-11,8.2*
O=C(Nc1ccc2oc(-c3cccnc3)nc2c1)c1ccc2c(c1)OCCO2,nt,54*,52*,39,38,11,45*,-5,-4
O=C(CCN1C(=O)/C(=C\C=C\c2ccccc2)SC1=S)Nc1cccc(C(=O)O)c1,17,46,85*,16,15,11,75*,-19,11*
Oc1ccc(C[C@H]2CNC(=S)N2CC2CCCN2C[C@H](Cc2ccc(O)cc2)N2C[C@H](Cc3ccccc3)N(CC3CCCCC3)C2=S)cc1 (some centres not stated),-2,6,50*,-19,0,3,9,9,nt
COc1ccccc1OCC(=O)Nc1ccc(N2CCCCC2)cc1,30,2,-3,-7,-1,1,nt,nt,nt
CCOc1ccccc1NC(=O)Cn1cnc2c(nnn2-c2cccc(OC)c2)c1=O,12,0,71*,3,8,22,58*,-16,-19
CCOc1cc(/C=C2\C(=N)N3N=C(S(=O)(=O)CC)SC3=NC2=O)ccc1OC(=O)c1ccco1,35,0,14,8,-1,3,nt,nt,nt
COC(=O)[C@H]1C[C@H](O)CN1S(=O)(=O)c1ccc(Br)cc1F,-7,-1,53*,7,-3,3,-15,-16,nt
Cc1cccn2c(=O)c3cc(C#N)c(=NC(=O)c4ccccc4)n(Cc4ccco4)c3nc12,-20,29,87*,25,5,13,1,-21,nt
CCN(CC)CC(=O)Nc1ccc(-c2ccc(NC(=O)CN(CC)CC)c(OC)c2)cc1OC,-2,0,-4,-9,1,1,nt,nt,nt
O=C1CC(SC2=NCCS2)C(=O)N1c1cccc(Cl)c1Cl (configuration not stated),-3,0,-5,-4,-1,-4,nt,nt,nt
SMILES,Rpn11 block,LMPTP block,Scp1 inh,DNMT1 inh,STEP inh,SUMO1-SIM PPI,Scp-1 conf,Scp-1 MG ctr,Scp1 DSF
O=C1CCN(Cc2ccccc2)S(=O)(=O)c2ccccc21,3,1,68*,3,1,4,63*,-16,-21
O=C(Cc1n[nH]c(=O)[nH]c1=O)N/N=C/CCc1ccccc1,1,1,1,0,-4,-1,nt,nt,nt
Cc1noc(C)c1NC(=O)N(C)C[C@H]1Oc2c(cccc2N(C)C)C(=O)N([C@H](C)CO)C[C@@H]1C,-4,-1,74*,4,-4,1,17,2,nt
Cc1cccc(-c2cc3c(N=O)c4ccccc4c-3n[nH]2)c1,2,1,3,8,1,0,nt,nt,nt
C[n+]1cccc(C(=O)NNC(=O)C23CC4CC(CC(C4)C2)C3)c1,-8,0,102*,-4,-1,1,13,-15,nt
C/C(=N/NC(N)=S)c1cc2ccc(O)cc2oc1=O,nt,10,55*,47,-3,-1,36*,-12,5
O=C(Nc1cccc(Cl)c1)c1cccc(Oc2ccc([N+](=O)[O-])cc2Cl)c1,7,2,-5,-8,-2,-3,nt,nt,nt

# From PubChem BioAssay
